Columns and labels:
[1] = test system: CHRM4 and SCN3A gene expression in F9 cells; format: cell-based, mouse; conditions: 10 μM, 24 hours, quantitative RT-PCR
Procedure, shortened: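 F9 mouse teratocarcinoma cells, grown in DMEM with 10% FBS on 0.1% gelatin-coated dishes, exposed to 10 μM test compound for 24 h; dose series also run in F9 and HeLa cells. CHRM4 and SCN3A mRNA quantified by real-time RT-PCR. LSD1 siRNA-treated F9 cells served as comparison.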

HeLa = test: Growth of HeLa cells; format: cell-based; conditions: even at relatively high concentrations (100–200 μM)
[2] = target: recombinant human LSD1 protein (Homo sapiens, UniProt O60341); test: In vitro LSD1 demethylation assay, di-methylated H3K4 peptide, mass-spectrometry; format: biochemical; conditions: read-out: half maximal inhibitory concentration (IC50) for LSD1, 30 °C, 1 hour, MS peak areas
Procedure, shortened: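 GST-tagged human LSD1 was expressed in bacteria and purified; protein was also obtained commercially. The enzyme was incubated with di-methylated H3K4 peptide at 30 °C for 1 h, with test compound at 0–100 μM (0, 1, 2, 5, 10, 20, 50, 100 μM). Me1 and Me0 products were read by MALDI TOF/TOF MS. Conversion efficiency came from integrated product peak areas, and IC50 was fitted from conversion efficiency.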

293 = test: Growth of 293 cells; format: cell-based; conditions: even at relatively high concentrations (100–200 μM)
F9 cells [3] = test: Cell permeability assay in F9 cells, mass-spectrometry; format: in vitro ADME, mouse; conditions: 2 hours incubation, washed cells
Procedure, shortened: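 F9 cells exposed to test compound for 2 h, with DMSO as control, then extensively washed and lysed immediately. Lysate mixed with 4 volumes acetone at −20 °C for 6 h, precipitate removed by centrifugation, supernatant lyophilized and redissolved in methanol. Compound detected by mass spectrometry against pure compound and untreated-cell lysate as m/z references.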

mouse ES cells = test: Spherical growth of embryonic stem cells; format: cell-based; conditions: 50 μM, 30 hours
Procedure, shortened: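 Mouse ES cells, cultured on irradiated mouse embryonic fibroblasts in DMEM with 10% FBS, were treated with DMSO or 50 μM test compound for 30 h. Spherical colony growth was then examined.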

[4] = test system: methylated H3K4 in F9 embryonic teratocarcinoma cells; test: Histone H3 methylation in F9 cells, Western blotting; format: cell-based, mouse; conditions: for IC50: read-out: IC50 in F9 cells (histone H3K4 methylation), various concentrations
Procedure, shortened: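 F9 cells received 10 μM test compound for 24 h, plus a concentration series. Total histones were then extracted. Mono- and di-methylated H3K4, tri-methylated H3K4, di-methylated H3K9 and total histone H3 were probed by Western blot with specific antibodies. F9 cells given 50 nM LSD1 siRNA for 48 h served as comparison.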

F9 cells [5] = test: Growth of F9 cells, cell numbers counted; format: cell-based, mouse; conditions: 50 μM, 30 hours
Procedure, shortened: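 F9 cells on gelatin-coated dishes in DMEM/10% FBS were treated with DMSO or 50 μM test compound for 30 h. Cells were then counted and expressed as percent of DMSO control. A separate concentration series was also run over 30 h.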

NIH 3T3 = test: Growth of NIH 3T3 cells; format: cell-based; conditions: even at relatively high concentrations (100–200 μM)
NCCIT cells = test: Growth of NCCIT cells; format: cell-based, human; conditions: 50 μM, 30 hours
Procedure, shortened: (§1)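 Human pluripotent NCCIT and NTERA-2 cells, maintained in DMEM with 10% FBS, were exposed to 50 μM test compound for 30 h and growth assessed. Non-pluripotent HeLa, 293 and NIH3T3 cells were run under the same conditions.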

NTERA-2 cells = test: Growth of NTERA-2 cells; format: cell-based, human; conditions: 50 μM, 30 hours
Procedure, shortened: as §1

N=C(N)c1ccc(C(=O)N2CCN(C(=O)c3cc(CN4CCN(C(=N)N)CC4)cc([N+](=O)[O-])c3)CC2)cc1 [CBB1003]
activation of CHRM4 and SCN3A expression [1]: led to the activation
growth inhibition of HeLa cells (HeLa): did not display any significant growth inhibition
IC50 [2]: 10.5 µM
growth inhibition of 293 cells 293: did not display any significant growth inhibition
presence of compound in F9 cells after exposure (F9 cells [3]): readily found
spherical growth of ES cells (mouse ES cells): substantial inhibition
effect on mono- and di-methylated H3K4 in F9 cells ([4]; 10 μM, 24 hours): reproducible increase
effect on tri-methylated H3K4 and di-methylated H3K9 in F9 cells ([4]; 10 μM, 24 hours): very little effects
IC50 [4]: 5 to 10 µM
growth of F9 cells (F9 cells [5]): significantly inhibit
growth inhibition of NIH 3T3 cells (NIH 3T3): did not display any significant growth inhibition
growth of NCCIT cells (NCCIT cells): inhibited
growth of NTERA-2 cells (NTERA-2 cells): inhibited

COC(=O)c1cc(CN2CCN(C(=N)N)CC2)cc(C(=O)N2CCN(C(=O)c3ccc(C(=N)N)cc3)CC2)c1 [CBB1007]
growth inhibition of HeLa cells (HeLa): did not display any significant growth inhibition
IC50 [2]: 5.27 µM
growth inhibition of 293 cells 293: did not display any significant growth inhibition
spherical growth of ES cells (mouse ES cells): substantial inhibition
IC50 [4]: 1 to 5 µM
growth of F9 cells (F9 cells [5]): significantly inhibit
growth inhibition of NIH 3T3 cells (NIH 3T3): did not display any significant growth inhibition
growth of NCCIT cells (NCCIT cells): inhibited
growth of NTERA-2 cells (NTERA-2 cells): inhibited

From paper PMC3228901 (Cancer research, 2011)
